Results reported in ChEMBL document CHEMBL4257459, “Synergistic antifungal effect of cyclized chalcone derivatives and fluconazole against Candida albicans” (2017).
Converted amounts (≈) assume the structure as drawn.

What was measured:
Candida albicans [1] = test: Inhibition of ABC efflux pumps in fluconazole susceptible Candida albicans 004gr assessed as reduction in energy-dependent rhodamine 6G efflux in presence of 0.1 M glucose after 25 mins by fluorescence assay relative to control
In short: (§1)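 Cells grown in TSB at 37 °C for 8 h, washed, resuspended in glucose-free PBS at 1 × 10^8 cells. De-energized 45 min with 5 mM deoxyglucose plus 5 mM dinitrophenol. […] Washed, sampled 5–25 min, then 0.1 M glucose added. Absorbance 527 nm, R6G from standard curve.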

Candida albicans [2] = test: Antifungal activity against fluconazole resistant Candida albicans A171 by CLSI protocol based broth microdilution method; assay type: functional
In short: (§2)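 Broth microdilution per CLSI M27-A3 against clinical C. albicans isolates. Strains sub-cultured at least twice on Tryptone Soya Agar, 37 °C, 48 h. Compounds dissolved in DMSO at 2000 μg mL–1 stock. Fluconazole positive control, plus culture, media and vehicle controls. Run in duplicate; MIC in μg mL–1.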

Candida albicans [3] = test: Antifungal activity against fluconazole susceptible Candida albicans 0072gr by CLSI protocol based broth microdilution method; assay type: functional
In short: (§3)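 Clinical isolates and control strain subcultured at least twice on TSA, 37 °C, 48 h. MICs by CLSI M27-A3 broth microdilution; compounds dissolved in DMSO to 2000 μg mL–1 stock. Fluconazole positive control, culture, media and DMSO vehicle controls in each run. Duplicate experiments; MIC in μg mL–1.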

Candida albicans [4] = test: Antifungal activity against fluconazole resistant Candida albicans A171 in presence of fluconazole by CLSI protocol based broth microdilution method; assay type: functional
In short: (§4)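 Checkerboard-style combination with fluconazole at a 1 : 1 ratio, over concentrations 2–4 fold below each agent's MIC alone, by CLSI broth microdilution. Fractional inhibitory concentration index calculated and interpreted as synergy (<0.5), additive (0.5–1), indifferent or antagonistic.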

Candida albicans [5] = test: Antifungal activity against Candida albicans ATCC 90028 in presence of fluconazole by CLSI protocol based broth microdilution method; assay type: functional
Candida albicans [6] = test: Inhibition of ABC efflux pumps in fluconazole susceptible Candida albicans 002B1 assessed as reduction in energy-dependent rhodamine 6G efflux in presence of 0.1 M glucose after 25 mins […] relative to control
Candida albicans [7] = test: Antifungal activity against fluconazole resistant Candida albicans 167-1 by CLSI protocol based broth microdilution method; assay type: functional; in short: as §2
Candida albicans [8] = test: Antifungal activity against fluconazole susceptible Candida albicans 004B1 in presence of fluconazole by CLSI protocol based broth microdilution method; assay type: functional
Candida albicans [9] = test: Inhibition of ABC efflux pumps in fluconazole susceptible Candida albicans 003gr assessed as reduction in energy-dependent rhodamine 6G efflux in presence of 0.1 M glucose after 25 mins […] relative to control
Candida albicans [10] = test: Antifungal activity against fluconazole susceptible Candida albicans 004gr in presence of fluconazole by CLSI protocol based broth microdilution method; assay type: functional
Candida albicans [11] = test: Antifungal activity against fluconazole susceptible Candida albicans 0072gr in presence of fluconazole by CLSI protocol based broth microdilution method; assay type: functional
Candida albicans [12] = test: Antifungal activity against fluconazole susceptible Candida albicans 002B1 by CLSI protocol based broth microdilution method; assay type: functional; in short: as §3
Candida albicans [13] = test: Inhibition of ABC efflux pumps in fluconazole resistant Candida albicans 167-1 assessed as reduction in energy-dependent rhodamine 6G efflux in presence of 0.1 M glucose after 25 mins […] relative to control
Candida albicans [14] = test: Antifungal activity against fluconazole resistant Candida albicans 167-2 in presence of fluconazole by CLSI protocol based broth microdilution method; assay type: functional; in short: as §4
Candida albicans [15] = test: Inhibition of ergosterol biosynthesis in fluconazole resistant Candida albicans A171 at 0.5 to 1 times MIC relative to control; assay type: functional
In short: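 Total sterols quantified by alcoholic KOH extraction in cells grown in 50 ml TSB with compounds at MIC and ½ MIC; untreated and 8 μg mL–1 fluconazole controls. Spectral scan; ergosterol content from A281.5 and A230 absorbances, dilution factor and pellet weight, correcting for 24(28) DHE.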

Candida albicans [16] = test: Antifungal activity against Candida albicans ATCC 90028 by CLSI protocol based broth microdilution method; assay type: functional; in short: as §3
Candida albicans [17] = test: Antifungal activity against fluconazole susceptible Candida albicans 0079gr by CLSI protocol based broth microdilution method; assay type: functional; in short: as §3
Candida albicans [18] = test: Inhibition of ABC efflux pumps in fluconazole resistant Candida albicans 167-2 assessed as reduction in energy-dependent rhodamine 6G efflux in presence of 0.1 M glucose after 25 mins […] relative to control
Candida albicans [19] = test: Antifungal activity against fluconazole resistant Candida albicans 167-2 by CLSI protocol based broth microdilution method; assay type: functional; in short: as §2
Candida albicans [20] = test: Inhibition of ABC efflux pumps in fluconazole resistant Candida albicans A171 assessed as reduction in energy-dependent rhodamine 6G efflux in presence of 0.1 M glucose after 25 mins by fluorescence assay relative to control; in short: as §1
Candida albicans [21] = test: Antifungal activity against fluconazole susceptible Candida albicans 0079gr in presence of fluconazole by CLSI protocol based broth microdilution method; assay type: functional
Candida albicans [22] = test: Antifungal activity against fluconazole susceptible Candida albicans 004gr by CLSI protocol based broth microdilution method; assay type: functional; in short: as §3
Candida albicans [23] = test: Antifungal activity against fluconazole susceptible Candida albicans 003gr in presence of fluconazole by CLSI protocol based broth microdilution method; assay type: functional
Candida albicans [24] = test: Inhibition of ABC efflux pumps in fluconazole susceptible Candida albicans 0079gr assessed as reduction in energy-dependent rhodamine 6G efflux in presence of 0.1 M glucose after 25 mins by fluorescence assay relative to control; in short: as §1
Candida albicans [25] = test: Inhibition of ABC efflux pumps in fluconazole susceptible Candida albicans 004B1 assessed as reduction in energy-dependent rhodamine 6G efflux in presence of 0.1 M glucose after 25 mins by fluorescence assay relative to control; in short: as §1
Candida albicans [26] = test: Antifungal activity against fluconazole susceptible Candida albicans 002B1 in presence of fluconazole by CLSI protocol based broth microdilution method; assay type: functional
Candida albicans [27] = test: Inhibition of ABC efflux pumps in fluconazole susceptible Candida albicans 0072gr assessed as reduction in energy-dependent rhodamine 6G efflux in presence of 0.1 M glucose after 25 mins […] relative to control
Candida albicans [28] = test: Antifungal activity against fluconazole susceptible Candida albicans 004B1 by CLSI protocol based broth microdilution method; assay type: functional; in short: as §3
Candida albicans [29] = test: Inhibition of ergosterol biosynthesis in fluconazole susceptible Candida albicans ATCC 90028 at 0.5 to 1 times MIC relative to control; assay type: functional
In short: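 ATCC90028 grown in 50 ml TSB with MIC and ½ MIC of compound; untreated and 8 μg mL–1 fluconazole controls. Sterols extracted by alcoholic KOH method and spectrophotometrically scanned; ergosterol % calculated from A281.5 and A230 (E values 290 and 518) with dilution factor, per pellet weight.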

Candida albicans [30] = test: Antifungal activity against fluconazole resistant Candida albicans 167-1 in presence of fluconazole by CLSI protocol based broth microdilution method; assay type: functional; in short: as §4
Candida albicans [31] = test: Antifungal activity against fluconazole susceptible Candida albicans 003gr by CLSI protocol based broth microdilution method; assay type: functional; in short: as §3

| SMILES | inhibition (Candida albicans [1]) | MIC (Candida albicans [2]) | MIC (Candida albicans [3]) | fractional inhibitory concentration index (FICI) (Candida albicans [4]) | fractional inhibitory concentration index (FICI) (Candida albicans [5]) | inhibition (Candida albicans [6]) | MIC (Candida albicans [7]) | fractional inhibitory concentration index (FICI) (Candida albicans [8]) | inhibition (Candida albicans [9]) | fractional inhibitory concentration index (FICI) (Candida albicans [10]) | fractional inhibitory concentration index (FICI) (Candida albicans [11]) | MIC (Candida albicans [12]) | inhibition (Candida albicans [13]) | fractional inhibitory concentration index (FICI) (Candida albicans [14]) | inhibition (INH) (Candida albicans [15]) | MIC (Candida albicans [16]) | MIC (Candida albicans [17]) | inhibition (Candida albicans [18]) | MIC (Candida albicans [19]) | inhibition (Candida albicans [20]) | other results |
| --- | --- | --- | --- | --- | --- | --- | --- | --- | --- | --- | --- | --- | --- | --- | --- | --- | --- | --- | --- | --- | --- |
| O=C(/C=C/c1ccccc1)c1ccccc1 [CHALCONE] | < 20% | 31 to 62 µg/mL (≈ 149 to 298 µM) | 31 to 62 µg/mL (≈ 149 to 298 µM) | 0.562 - 0.62 | 0.75 - 4.38 | < 20% | 31 to 62 µg/mL (≈ 149 to 298 µM) | 0.75 - 4.38 | < 20% | 0.75 - 4.38 | 0.75 - 4.38 | 31 to 62 µg/mL (≈ 149 to 298 µM) | < 20% | 0.562 - 0.62 | 49 - 94% | 31 to 62 µg/mL (≈ 149 to 298 µM) | 31 to 62 µg/mL (≈ 149 to 298 µM) | < 20% | 31 to 62 µg/mL (≈ 149 to 298 µM) | < 20% | fractional inhibitory concentration index (FICI) (Candida albicans [21]): 0.75 - 4.38; MIC (Candida albicans [22]): 31 to 62 µg/mL (≈ 149 to 298 µM); fractional inhibitory concentration index (FICI) (Candida albicans [23]): 0.75 - 4.38; inhibition (Candida albicans [24]): < 20%; inhibition (Candida albicans [25]): < 20%; fractional inhibitory concentration index (FICI) (Candida albicans [26]): 0.75 - 4.38; inhibition (Candida albicans [27]): < 20%; MIC (Candida albicans [28]): 31 to 62 µg/mL (≈ 149 to 298 µM); inhibition (INH) (Candida albicans [29]): 66 - 99%; fractional inhibitory concentration index (FICI) (Candida albicans [30]): 0.562 - 0.62; MIC (Candida albicans [31]): 31 to 62 µg/mL (≈ 149 to 298 µM) |
| SC1=NC(c2ccccc2)=CC(c2ccccc2)N1 (stereo not drawn) | < 20% | 8 to 16 µg/mL (≈ 30 to 60.1 µM) | 0.5 to 4 µg/mL (≈ 1.88 to 15 µM) | 0.254 - 0.27 | 0.37 - 1.13 | < 20% | 8 to 16 µg/mL (≈ 30 to 60.1 µM) | 0.37 - 1.13 | < 20% | 0.37 - 1.13 | 0.37 - 1.13 | 0.5 to 4 µg/mL (≈ 1.88 to 15 µM) | < 20% | 0.254 - 0.27 | 49 - 94% | 0.5 to 4 µg/mL (≈ 1.88 to 15 µM) | 0.5 to 4 µg/mL (≈ 1.88 to 15 µM) | < 20% | 8 to 16 µg/mL (≈ 30 to 60.1 µM) | < 20% | fractional inhibitory concentration index (FICI) (Candida albicans [21]): 0.37 - 1.13; MIC (Candida albicans [22]): 0.5 to 4 µg/mL (≈ 1.88 to 15 µM); fractional inhibitory concentration index (FICI) (Candida albicans [23]): 0.37 - 1.13; inhibition (Candida albicans [24]): < 20%; inhibition (Candida albicans [25]): < 20%; fractional inhibitory concentration index (FICI) (Candida albicans [26]): 0.37 - 1.13; inhibition (Candida albicans [27]): < 20%; MIC (Candida albicans [28]): 0.5 to 4 µg/mL (≈ 1.88 to 15 µM); inhibition (INH) (Candida albicans [29]): 66 - 99%; fractional inhibitory concentration index (FICI) (Candida albicans [30]): 0.254 - 0.27; MIC (Candida albicans [31]): 0.5 to 4 µg/mL (≈ 1.88 to 15 µM) |
| c1ccc(-c2cc(-c3ccccc3)[nH]n2)cc1 | < 20% | 62 to 125 µg/mL (≈ 281 to 567 µM) | 16 to 62 µg/mL (≈ 72.6 to 281 µM) | 0.625 - 1.5 | 0.63 - 2.5 | < 20% | 62 to 125 µg/mL (≈ 281 to 567 µM) | 0.63 - 2.5 | < 20% | 0.63 - 2.5 | 0.63 - 2.5 | 16 to 62 µg/mL (≈ 72.6 to 281 µM) | < 20% | 0.625 - 1.5 | 49 - 94% | 16 to 62 µg/mL (≈ 72.6 to 281 µM) | 16 to 62 µg/mL (≈ 72.6 to 281 µM) | < 20% | 62 to 125 µg/mL (≈ 281 to 567 µM) | < 20% | fractional inhibitory concentration index (FICI) (Candida albicans [21]): 0.63 - 2.5; MIC (Candida albicans [22]): 16 to 62 µg/mL (≈ 72.6 to 281 µM); fractional inhibitory concentration index (FICI) (Candida albicans [23]): 0.63 - 2.5; inhibition (Candida albicans [24]): < 20%; inhibition (Candida albicans [25]): < 20%; fractional inhibitory concentration index (FICI) (Candida albicans [26]): 0.63 - 2.5; inhibition (Candida albicans [27]): < 20%; MIC (Candida albicans [28]): 16 to 62 µg/mL (≈ 72.6 to 281 µM); inhibition (INH) (Candida albicans [29]): 66 - 99%; fractional inhibitory concentration index (FICI) (Candida albicans [30]): 0.625 - 1.5; MIC (Candida albicans [31]): 16 to 62 µg/mL (≈ 72.6 to 281 µM) |
